Laboratory results from ChEMBL document CHEMBL4406880, “Design, synthesis, and bioactivity of dihydropyrimidine derivatives as kinesin spindle protein inhibitors” (Bioorg Med Chem, 2019).

Key:
SR = experiment: Growth inhibition of human SR cells assessed as growth percentage at 10 uM incubated for 48 hrs by sulforhodamine B assay relative to control; assay type: functional; settings: read-out: Activity
In short: (§1)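 NCI-60 single-dose screen. Cells were grown in RPMI 1640 with 5% FBS and 2 mM L-glutamine and plated at 5,000–40,000 cells/well. After an overnight preincubation at 37 °C in 5% CO2, compound was added at a final 10 µM from a DMSO stock, with DMSO/PBS controls. After 48 h, cells were TCA-fixed and stained with 0.4% SRB, and absorbance was read at 515 nm. Growth is given as a percentage of untreated control.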

NCI-H460 = experiment: Growth inhibition of human NCI-H460 cells assessed as growth percentage at 10 uM incubated for 48 hrs by sulforhodamine B assay relative to control; assay type: functional; settings: NCI-H460, 48 h, read-out: Activity
In short: (§2)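 NCI-60 one-dose screen. Cells in RPMI 1640 with 5% FBS and 2 mM L-glutamine, seeded at 5,000–40,000 cells/well according to doubling time, and preincubated overnight at 37 °C, 5% CO2. A time-zero plate was TCA-fixed at drug addition. Compound from DMSO stock, final 10 µM, 48 h; DMSO vehicle controls. Fixation with TCA, 10% final (16% for suspension cells). SRB stain, Tris solubilization, A515. Result given as % growth versus untreated cells.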

HCT-15 = experiment: Growth inhibition of human HCT15 cells assessed as growth percentage at 10 uM incubated for 48 hrs by sulforhodamine B assay relative to control; assay type: functional; settings: HCT-15, 48 h, read-out: Activity
In short: (§3)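 NCI-60 one-dose screen: cells in RPMI 1640 with 5% FBS and 2 mM L-glutamine, plated at 5,000–40,000 cells/well and preincubated 24 h at 37 °C, 5% CO2. Compound is added from a DMSO stock to a final 10 µM and incubated 48 h. Cells are TCA-fixed and stained with sulforhodamine B, read at 515 nm. Output is % growth versus untreated control, with a time-zero plate.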

SF-539 = experiment: Growth inhibition of human SF539 cells assessed as growth percentage at 10 uM incubated for 48 hrs by sulforhodamine B assay relative to control; assay type: functional; settings: SF-539, 48 h, read-out: Activity; in short: as §1
SNB-75 = experiment: Growth inhibition of human SNB75 cells assessed as growth percentage at 10 uM incubated for 48 hrs by sulforhodamine B assay relative to control; assay type: functional; settings: SNB-75, 48 h, read-out: Activity; in short: as §1
LOX IMVI = experiment: Growth inhibition of human LOXIMVI cells assessed as growth percentage at 10 uM incubated for 48 hrs by sulforhodamine B assay relative to control; assay type: functional; settings: read-out: Activity; in short: as §2
OVCAR-5 = experiment: Growth inhibition of human OVCAR5 cells assessed as growth percentage at 10 uM incubated for 48 hrs by sulforhodamine B assay relative to control; assay type: functional; settings: OVCAR-5, 48 h, read-out: Activity; in short: as §1
A498 = experiment: Growth inhibition of human A498 cells assessed as growth percentage at 10 uM incubated for 48 hrs by sulforhodamine B assay relative to control; assay type: functional; settings: A498, 48 h, read-out: Activity; in short: as §3
CAKI-1 = experiment: Growth inhibition of human Caki1 cells assessed as growth percentage at 10 uM incubated for 48 hrs by sulforhodamine B assay relative to control; assay type: functional; settings: CAKI-1, 48 h, read-out: Activity; in short: as §3
PC-3 = experiment: Growth inhibition of human PC3 cells assessed as growth percentage at 10 uM incubated for 48 hrs by sulforhodamine B assay relative to control; assay type: functional; settings: PC-3, 48 h, read-out: Activity; in short: as §1
[1] = Growth inhibition of human HEK293 cells assessed as cell viability at 0.39 ug incubated for 48 hrs by MTT assay relative to control; assay type: cell-based; settings: read-out: Activity
[2] = Growth inhibition of human HEK293 cells assessed as cell viability at 1.56 ug incubated for 48 hrs by MTT assay relative to control; assay type: cell-based; settings: read-out: Activity
[3] = Growth inhibition of human HEK293 cells assessed as cell viability at 6.25 ug incubated for 48 hrs by MTT assay relative to control; assay type: cell-based; settings: read-out: Activity
[4] = Growth inhibition of human HEK293 cells assessed as cell viability at 25 ug incubated for 48 hrs by MTT assay relative to control; assay type: cell-based; settings: read-out: Activity
[5] = Growth inhibition of human HEK293 cells assessed as cell viability at 100 ug incubated for 48 hrs by MTT assay relative to control; assay type: cell-based; settings: read-out: Activity
HEK293 = experiment: Growth inhibition of human HEK293 cells assessed as cell viability incubated for 48 hrs by MTT assay; assay type: cell-based; parameters: unit not given here
In short: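 HEK 293 normal-cell growth inhibition; measured in triplicate, IC50 reported as mean ± SD.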

[6] = Inhibition of kinesin (unknown origin) assessed as reduction in ATPase activity using microtubule as substrate measured for 5 to mins; parameters: species or system Homo sapiens

Structure (SMILES) | growth at 10 µM (SR) | growth at 10 µM (NCI-H460) | growth at 10 µM (HCT-15) | growth at 10 µM (SF-539) | growth at 10 µM (SNB-75) | growth at 10 µM (LOX IMVI) | growth at 10 µM (OVCAR-5) | growth at 10 µM (A498) | growth at 10 µM (CAKI-1) | growth at 10 µM (PC-3) | viability at 48 h, 0.39 ug [1] | viability at 48 h, 1.56 ug [2] | viability at 48 h, 6.25 ug [3] | viability at 48 h, 25 ug [4] | viability at 48 h, 100 ug [5] | IC50 (HEK293) | IC50 [6]
CC1=C(C(=O)OC(C)C)C(c2ccc3c(c2)OCO3)NC(=S)N1 (racemic) | 103% | 110% | 100% | 98.9% | 95.2% | 97.3% | 105% | 109% | 93.8% | 86% | – | – | – | – | – | – | –
CC1=C(C(=O)c2ccccc2)C(c2ccc3c(c2)OCO3)NC(=S)N1 (racemic) | 6.28% | 8.05% | 33.7% | 36.4% | -1.4% | 36.2% | 72.5% | -12.5% | 35.6% | 61.5% | 86.8% | 79.5% | 69.9% | 57.9% | 46% | 62.02 | 10.7 µM
COCCOC(=O)C1=C(C)NC(=S)NC1c1ccc2c(c1)OCO2 (racemic) | 95.5% | 112% | 102% | 99.2% | – | 101% | 109% | 96.1% | 99.8% | 95.7% | – | – | – | – | – | – | –
O=C1NC2=C(C(=O)c3ccccc32)C(c2ccc3c(c2)OCO3)N1 (racemic) | 110% | 113% | 105% | 94.7% | 78.5% | 96.8% | 105% | 112% | 90.9% | 101% | – | – | – | – | – | – | –
CC1=C(C(=O)c2ccccc2)C(c2ccc3c(c2)OCO3)NC(=O)N1 (racemic) | 101% | 114% | 99.8% | 99.7% | 91.4% | 97.3% | 106% | – | 91.1% | 103% | – | – | – | – | – | – | –
CC(=O)N1C(=S)NC(C)=C(C(=O)OC(C)C)C1c1ccc2c(c1)OCO2 (racemic) | 89.6% | 110% | 99.3% | 98.2% | 97.2% | 98.8% | 107% | 114% | 97.2% | 87.2% | – | – | – | – | – | – | –
CC(=O)C1=C(C)NC(=S)NC1c1ccc2c(c1)OCO2 (racemic) | 104% | 109% | 108% | 98.7% | 90.1% | 98.7% | 101% | 115% | 91.9% | 98.1% | – | – | – | – | – | – | –
CC1=C(C(=O)OC(C)C)C(c2ccc3c(c2)OCO3)NC(=O)N1 (racemic) | 108% | 110% | 99.7% | 100% | 105% | 96.3% | 103% | 104% | 93.9% | 101% | – | – | – | – | – | – | –
CC1(C)CC(=O)C2=C(C1)NC(=O)NC2c1ccc2c(c1)OCO2 (racemic) | 118% | 117% | 103% | 106% | 97.5% | 99.3% | 108% | 124% | 93.9% | 99.4% | 78% | 71.5% | 60.1% | 50.9% | 43.5% | 33.2 | 3.95 µM
CC1=C(C(=O)OCC(C)C)C(c2ccc3c(c2)OCO3)NC(=S)N1 (racemic) | 104% | 110% | 100% | 109% | 94.1% | 96.3% | 105% | 121% | 86.6% | 84.4% | – | – | – | – | – | – | –
O=C1C2=C(NC(=S)NC2c2ccc3c(c2)OCO3)c2ccccc21 (racemic) | 107% | 111% | 105% | 105% | 81% | 99.2% | 106% | 109% | 87.4% | 96.3% | – | – | – | – | – | – | –
COCCOC(=O)C1=C(C)NC(=S)N(C(C)=O)C1c1ccc2c(c1)OCO2 (racemic) | – | 104% | 103% | 97.6% | 83% | 97.2% | 102% | 85.3% | 97.4% | 97.8% | – | – | – | – | – | – | –
CC1=C(C(=O)OCc2ccccc2)C(c2ccc3c(c2)OCO3)NC(=S)N1 (racemic) | 77.2% | 96.7% | 96.5% | 99.3% | – | 98.5% | 100% | 72.8% | 81.8% | 85.2% | – | – | – | – | – | – | –
CC1=C(C(=O)OCc2ccccc2)C(c2ccc3c(c2)OCO3)NC(=O)N1 (racemic) | 104% | 109% | 98.1% | 97.8% | 96% | 97.9% | 106% | 105% | 89.5% | 84.5% | – | – | – | – | – | – | –
COCCOC(=O)C1=C(C)NC(=O)NC1c1ccc2c(c1)OCO2 (racemic) | 105% | 105% | 101% | 101% | 89.6% | 98.6% | 101% | 87% | 90.4% | 98.8% | – | – | – | – | – | – | –
CC1=C(C(=O)OCC(C)C)C(c2ccc3c(c2)OCO3)NC(=O)N1 (racemic) | 108% | 113% | 101% | 104% | 100% | 96.5% | 104% | 121% | 96.3% | 92.2% | – | – | – | – | – | – | –
CC(=O)C1=C(C)NC(=O)NC1c1ccc2c(c1)OCO2 (racemic) | 108% | 114% | 106% | 102% | 94.1% | 96.4% | 102% | 120% | 91.4% | 99% | – | – | – | – | – | – | –
CC(=O)N1C(=S)NC(C)=C(C(=O)OCC(C)C)C1c1ccc2c(c1)OCO2 (racemic) | 80% | 105% | 93.3% | 101% | 92.2% | 97.5% | 99.4% | 104% | 96.2% | 81.2% | – | – | – | – | – | – | –
